Experimental data taken from publication PMC7065888 (Science Advances, 2020).

Key:
mouse RBP2 = target: T1, mouse RBP2 (Mus musculus, UniProt Q08652); format: binding
T1 sequence (Q08652 1-134): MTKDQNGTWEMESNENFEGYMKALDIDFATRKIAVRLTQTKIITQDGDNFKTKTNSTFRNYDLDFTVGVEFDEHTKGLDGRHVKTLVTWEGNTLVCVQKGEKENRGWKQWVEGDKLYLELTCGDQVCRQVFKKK

recombinant mouse RBP2 = format: binding; settings: holo-RBP2 incubated with 2 molar excess of compound, room temperature, 15 min
RBP2 = settings: cited from earlier work
recombinant apo-RBP2 = format: binding, mouse; settings: MS/MS-based detection
In short: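 Purified recombinant mouse RBP2 in apo form was incubated with the test lipid. The protein was then chromatographically repurified to strip unbound ligand, and lipid still associated with the protein was detected by tandem mass spectrometry.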

Row | SMILES | displacement of retinol from its RBP2 binding pocket (recombinant mouse RBP2) | further results
1 | CCCCC/C=C\C/C=C\C/C=C\C/C=C\CCCC(=O)NCCO [AEA, N-arachidinoylethanolamine] | little displacement | fold less effective than MAGs in displacing bound retinol from RBP2 (mouse RBP2; fluorescence emission spectra of holo-RBP2): ~ 25 fold
2 | CC1=C(/C=C/C(C)=C/C=C/C(C)=C/CO)C(C)(C)CCC1 [retinol, all-trans-retinol] | – | Kd for binding to RBP2 relative to the Kd values reported here for 2-MAG binding (RBP2): two to six times higher
3 | CCCCCCCCCCCCCC(=O)NCCO [MEA, N-myristoylethanolamine] | little displacement | –
4 | CC1=C(/C=C/C(C)=C/C=C/C(C)=C/C=O)C(C)(C)CCC1 [retinaldehyde] | – | Kd for binding to RBP2 relative to the Kd values reported here for 2-MAG binding (RBP2): two to six times higher
5 | CCCCC/C=C\C/C=C\CCCCCCCC(=O)OC(CO)CO [2-LG, 2-lineoylglycerol] | displaced retinol | –
6 | CCCCC/C=C\C/C=C\C/C=C\C/C=C\CCCC(=O)OC[C@@H](O)CO [1-AG, 1-arachidonoylglycerol] | displaced retinol | –
7 | CCCCC/C=C\C/C=C\CCCCCCCC(=O)NCCO [LEA, N-linoleoylethanolamine] | little displacement | –
8 | CCCCC/C=C\C/C=C\C/C=C\C/C=C\CCCC(=O)OC(CO)CO [2-AG, 2-arachidonoylglycerol] | displaced retinol | Kd (mouse RBP2): 27.1 ± 2.4 nM; ligand bound to RBP2 after chromatographic repurification (recombinant apo-RBP2): remained bound to RBP2
9 | CCCCCCCC/C=C\CCCCCCCC(=O)OC(CO)CO [2-OG, 2-oleoylglycerol] | displaced retinol | Kd (mouse RBP2): 65.4 ± 4.4 nM
